Assay results taken from paper PMC6044135 (Indian Journal of Pharmacology, 2018).

Experiments:
[1] = may be caused by the ligand (picolinate); cited from earlier work
[2] = cited from earlier work
Bioavailability analysis = assay type: in vivo, Sprague-Dawley rat; details: for absolute bioavailability (FAB): AUCig × 100%/AUCiv; for relative bioavailability (FRB): oral, AUC chromium malate × 100%/AUC chromium picolinate
In short: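 AUCs came from compartment-model fits of serum Cr–time data in SD rats of each sex. Dosing was 20 μg Cr/kg bw by oral gavage or caudal-vein injection. Relative bioavailability = AUC of test compound ×100%/AUC of chromium picolinate, both oral. Absolute bioavailability = AUC intragastric ×100%/AUC IV.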

[3] = system: rats with type 2 diabetes; details: cited from earlier work
diabetic mice = details: cited from earlier work
[4] = cited from earlier work; remark: listed apart in the source
[5] = Tissue distribution of Cr; assay type: in vivo, Sprague-Dawley rat; details: oral gavage; for level of Cr in brain / level of Cr in heart / level of Cr in kidney / level of Cr in liver / level of Cr in lung / level of Cr in spleen: at 12 h
In short: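 Male and female SD rats were dosed by oral gavage and killed under anhydrous diethyl ether anaesthesia at 0.25–48 h postdose. Heart, liver, spleen, lung, kidneys and brain were collected, wet-digested as for serum, and Cr measured by simultaneous ICP-OES. Results given per g tissue.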

[6] = Faeces distribution of Cr; assay type: in vivo, Sprague-Dawley rat; details: oral gavage, 20 μg Cr/kg bw; for feces concentration of Cr: at 5 h
[7] = cited from earlier work; remark: listed apart in the source
[8] = Pharmacokinetics of serum Cr after oral gavage; assay type: in vivo, Sprague-Dawley rat; details: for serum concentration of Cr: at 1.5 h
In short: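 SD rats (180 ± 10 g, male and female, 10/group) received 20 μg Cr/kg bw either by gavage after a 12 h fast or via the caudal vein. Blood was drawn retro-orbitally into heparinized tubes at 0–72 h, over 21 time points. Serum (10,000 g, 10 min, 4°C) was wet-digested, 0.1 mL in nitric/perchloric acid (1:4, v/v), and Cr read by simultaneous ICP-OES. Compartment model chosen by AIC and F-test.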

[9] = intraperitoneal administration, ref 32 (Kirman et al.); cited from earlier work
[10] = cited from earlier work; remark: listed apart in the source

Structure (SMILES): O=C([O-])c1ccccn1.O=C([O-])c1ccccn1.O=C([O-])c1ccccn1.[Cr+3] [Chromium picolinate, chromium picolinate]
- genotoxicity, cytotoxicity, and tumorigenesis [1]: had shown the genotoxicity, cytotoxicity, and tumorigenesis

Structure (SMILES): O=C(O)CC(O)C(=O)O.O=C(O)CC(O)C(=O)O.O=C(O)CC(O)C(=O)O.[Cr].[Cr] (stereo not drawn) [Chromium malate, chromium malate]
- oxidative DNA damage [2]: no oxidative DNA damage
- absolute bioavailability (FAB) (Bioavailability analysis; female rats): 113.28% ± 1.72%
- relative bioavailability (FRB) (Bioavailability analysis; female rats): 105.28% ± 1.62%
- absolute bioavailability (FAB) (Bioavailability analysis; male rats): 111.80% ± 1.81%
- relative bioavailability (FRB) (Bioavailability analysis; male rats): 115.73% ± 2.03%
- FBG level and insulin resistance [3]: could improve FBG level and insulin resistance
- blood glucose level (diabetic mice): could improve blood glucose level
- toxicity in the acute toxicity study and subacute toxicity study [4]: nontoxic
- level of Cr in brain ([5]; female rats): 0.6 µg/g
- level of Cr in heart ([5]; female rats): 0.50 µg/g
- level of Cr in kidney ([5]; female rats): 0.78 µg/g
- level of Cr in liver ([5]; female rats): 0.60 µg/g
- level of Cr in lung ([5]; female rats): 0.49 µg/g
- level of Cr in spleen ([5]; female rats): 0.40 µg/g
- tissue distribution of Cr in comparison with control (male and female) groups ([5]; male and female rats): no notable change
- level of Cr in brain ([5]; male rats): 0.67 µg/g
- level of Cr in heart ([5]; male rats): 0.52 µg/g
- level of Cr in kidney ([5]; male rats): 0.84 µg/g
- level of Cr in liver ([5]; male rats): 0.61 µg/g
- level of Cr in lung ([5]; male rats): 0.52 µg/g
- level of Cr in spleen ([5]; male rats): 0.40 µg/g
- feces concentration of Cr ([6]; female rats): 0.47 ± 0.04 µg/g
- feces concentration of Cr ([6]; male rats): 0.50 ± 0.06 µg/g
- feces concentration of Cr in comparison with chromium picolinate group ([6]; same gender rats): no notable change
- 90-day repeated dose oral toxicity and reproductive toxicity [7]: no remarkable influence
- Tmax of serum concentration of Cr ([8]; 20 μg Cr/kg bw, sex not split): 1.5 h
- serum concentration of Cr ([8]; female rats, 20 μg Cr/kg bw): 4760 ± 550 ng/mL
- serum concentration of Cr ([8]; male rats, 20 μg Cr/kg bw): 4630 ± 370 ng/mL
- AUC0→∞ compared with chromium picolinate ([8]; male rats, P ≤ 0.05): higher
- MRT compared with chromium picolinate group ([8]; rats of the same sex, P < 0.05): significantly higher

Structure (SMILES): [Cl][Cr]([Cl])[Cl] [chromium trichloride]
- order of chromium level in mouse organs [9]: liver > kidney > pancreas > spleen > testes > lungs > heart > brain

Structure (SMILES): O=C([O-])c1cccnc1.O=C([O-])c1cccnc1.O=C([O-])c1cccnc1.[Cr+3] [chromium nicotinate]
- solubility [10]: poor solubility
